Laboratory results from PMC7668563 (International journal of molecular biology (Edmond, Okla.), 2020).
Values belong to the compound of their own block, whether it stands above or below them.

Legend:
[1] = molecular target: T1, apo-human transferrin (apo-hTf) (Homo sapiens, UniProt P02787); test: Fluorescence quenching of apo-hTf; type: binding; settings: for biomolecular quenching rate constant kq: kq=Ksv/τ0; for Stern-Volmer quenching constant Ksv / number of binding sites n: pH 7.4; for quenching association constant Ka: pH 7.4, modified Stern-Volmer
T1 sequence (P02787 20-698): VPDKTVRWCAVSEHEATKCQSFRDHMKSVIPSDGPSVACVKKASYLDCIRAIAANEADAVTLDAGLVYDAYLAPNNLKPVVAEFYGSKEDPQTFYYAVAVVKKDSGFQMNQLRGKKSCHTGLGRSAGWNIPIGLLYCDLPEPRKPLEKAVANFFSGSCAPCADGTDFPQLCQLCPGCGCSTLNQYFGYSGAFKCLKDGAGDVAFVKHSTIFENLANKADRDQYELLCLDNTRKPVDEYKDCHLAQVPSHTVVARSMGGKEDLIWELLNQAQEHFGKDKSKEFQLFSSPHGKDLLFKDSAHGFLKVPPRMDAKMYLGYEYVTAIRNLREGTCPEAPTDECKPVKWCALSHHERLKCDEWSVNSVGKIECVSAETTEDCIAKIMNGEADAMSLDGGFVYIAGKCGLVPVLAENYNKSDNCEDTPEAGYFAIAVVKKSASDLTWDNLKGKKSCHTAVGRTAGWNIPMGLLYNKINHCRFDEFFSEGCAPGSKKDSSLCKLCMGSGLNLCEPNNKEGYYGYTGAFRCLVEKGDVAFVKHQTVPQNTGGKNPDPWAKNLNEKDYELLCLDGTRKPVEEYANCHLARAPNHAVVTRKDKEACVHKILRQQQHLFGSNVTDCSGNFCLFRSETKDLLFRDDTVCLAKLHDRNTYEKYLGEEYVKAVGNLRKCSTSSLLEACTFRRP
Method in brief: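 Intrinsic fluorescence of apo-hTf in Tris-HCl pH 7.4 was titrated with test compound (Tris-HCl/2% DMSO). Conditions: excitation 280 nm, emission 290–500 nm, slits 10/5 nm, 1.0 cm quartz cell, at 296, 303, 310 and 317 K, triplicate titrations. Intensities were corrected for inner filter effect using absorbances at excitation and emission wavelengths. Ksv came from Stern-Volmer plots of F0/F vs [Q]; kq = Ksv/τ0 (τ0 ~1.0×10−8); Ka and n came from the modified Stern-Volmer equation.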

[2] = system: human colorectal adenocarcinoma cell line, HT-29; test: MTT cell viability assay on HT-29, 72 h exposure; type: cell-based; settings: read-out: IC50 (±SD), HT-29, HT-29, 72 h of exposure
Method in brief: (§1)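 HT-29 was grown in McCoy's 5A with 10% FBS. MCF-7 was grown in MEM with 10% FBS and 0.01 mg/mL insulin. Both were kept at 37°C, 5% CO2, trypsinized at 70–80% confluency and seeded at 1.5×10^4 cells/well for 24 h. Cells were then exposed for 72 h to test compound in 5% DMSO/95% medium, with DMSO-medium controls. MTT was added as a 2.67 mg/mL solution for 2 h. Formazan was dissolved in 10% Triton X-100/isopropanol and read at A570 minus A620. IC50 came from a sigmoidal fit of viability vs log concentration, eight replicas, triplicate, ±SD.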

[3] = molecular target: T1, apo-human transferrin (apo-hTf); test: Far-UV circular dichroism titration of apo-hTf, secondary structure content
Method in brief: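 Apo-hTf (4.0×10−7 mol L−1) in 2 mM Tris-HCl pH 7.4 was titrated with a 1.0×10−3 mol L−1 stock of test compound in Tris-HCl/2% DMSO, to final 0–2.4×10−6 mol L−1. Far-UV CD was recorded from 190–250 nm under nitrogen in a 1.0 cm cell: six scans at 100 nm/min. Baseline was buffer ± DMSO at room temperature. α-Helix was derived from MRE at 208 nm; β-sheet and random coil by the CD-RRG method.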

[4] = system: human breast adenocarcinoma cell line, MCF-7; test: MTT cell viability assay on MCF-7, 72 h exposure; type: cell-based; settings: for IC50 (±SD), MCF-7: MCF-7, 72 h of exposure
Method in brief: as §1

[5] = molecular target: T1, apo-human transferrin (apo-hTf); test: Thermodynamic parameters of apo-hTf complex formation; type: binding; settings: for ∆H° / ∆S°: pH 7.4, from Ksv at 296-317 K
Method in brief: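 Ksv values were obtained from apo-hTf fluorescence quenching at pH 7.4 at 296, 303, 310 and 317 K. ΔH°, ΔS° and ΔG° were derived from linear regression of ln(Ksv) vs 1/T (Van't Hoff equation).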

[6] = molecular target: T1, apo-human transferrin (apo-hTf); test: UV-Vis absorbance titration of apo-hTf; type: binding; settings: for Ka at 280 nm: absorbance at 280 nm; for Association constants, Ka, 280 nm: absorbance of apo-hTf at 280 nm, pH 7.4
[7] = molecular target: T1, apo-human transferrin (apo-hTf); test: Fluorescence resonance energy transfer; type: binding; settings: for Förster critical energy transfer distance R0 / binding distance r (donor-acceptor): k^2=2/3, n=1.336, ØD=0.118; for efficiency of energy transfer E: room temperature, 1.0×10^−5 mol L^−1 each
Method in brief: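 Emission spectrum of 1.0×10−5 mol L−1 apo-hTf and absorption spectrum of 1.0×10−5 mol L−1 test compound were recorded in 20 mM Tris-HCl pH 7.4 at room temperature, 260–450 nm, and their spectral overlap determined. E was calculated from apo-hTf fluorescence without and with equimolar test compound. R0 and donor–acceptor distance r came from Förster equations.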

SMILES: [Cl][Zr+2][Cl].c1cc[cH-]c1.c1cc[cH-]c1 [Cp2ZrCl2]
biomolecular quenching rate constant kq ([1]; 296 K): 2.39e+11 M⁻¹ s⁻¹
Stern-Volmer quenching constant Ksv ([1]; 296 K): 2390 M⁻¹
number of binding sites n ([1]; 296 K): 1.07
quenching association constant Ka ([1]; 296 K): 4400 M⁻¹
biomolecular quenching rate constant kq ([1]; 303 K): 1.97e+11 M⁻¹ s⁻¹
Stern-Volmer quenching constant Ksv ([1]; 303 K): 1970 M⁻¹
number of binding sites n ([1]; 303 K): 1.03
quenching association constant Ka ([1]; 303 K): 2600 M⁻¹
biomolecular quenching rate constant kq ([1]; 310 K): 1.79e+11 M⁻¹ s⁻¹
Stern-Volmer quenching constant Ksv ([1]; 310 K): 1790 M⁻¹
number of binding sites n ([1]; 310 K): 1.01
quenching association constant Ka ([1]; 310 K): 2000 M⁻¹
biomolecular quenching rate constant kq ([1]; 317 K): 1.5e+11 M⁻¹ s⁻¹
Stern-Volmer quenching constant Ksv ([1]; 317 K): 1500 M⁻¹
number of binding sites n ([1]; 317 K): 1
quenching association constant Ka ([1]; 317 K): 1600 M⁻¹
IC50 [2]: 774 µM
other secondary structure content of apo-hTf ([3]; compound concentration 0.4 (M)): 18.9%
random coil content of apo-hTf ([3]; compound concentration 0.4 (M)): 33.8%
α-helix content of apo-hTf ([3]; compound concentration 0.4 (M)): 29.2%
β-sheet content of apo-hTf ([3]; compound concentration 0.4 (M)): 18.1%
other secondary structure content of apo-hTf ([3]; compound concentration 0.8 (M)): 18.8%
random coil content of apo-hTf ([3]; compound concentration 0.8 (M)): 33.9%
α-helix content of apo-hTf ([3]; compound concentration 0.8 (M)): 29.1%
β-sheet content of apo-hTf ([3]; compound concentration 0.8 (M)): 18.2%
other secondary structure content of apo-hTf ([3]; compound concentration 1.2 (M)): 18.8%
random coil content of apo-hTf ([3]; compound concentration 1.2 (M)): 33.9%
α-helix content of apo-hTf ([3]; compound concentration 1.2 (M)): 29%
β-sheet content of apo-hTf ([3]; compound concentration 1.2 (M)): 18.3%
other secondary structure content of apo-hTf ([3]; compound concentration 1.6 (M)): 18.9%
random coil content of apo-hTf ([3]; compound concentration 1.6 (M)): 33.9%
α-helix content of apo-hTf ([3]; compound concentration 1.6 (M)): 28.8%
β-sheet content of apo-hTf ([3]; compound concentration 1.6 (M)): 18.4%
other secondary structure content of apo-hTf ([3]; compound concentration 2 (M)): 18.9%
random coil content of apo-hTf ([3]; compound concentration 2 (M)): 34%
α-helix content of apo-hTf ([3]; compound concentration 2 (M)): 28.6%
β-sheet content of apo-hTf ([3]; compound concentration 2 (M)): 18.5%
other secondary structure content of apo-hTf ([3]; compound concentration 2.4 (M)): 18.9%
random coil content of apo-hTf ([3]; compound concentration 2.4 (M)): 34.1%
α-helix content of apo-hTf ([3]; compound concentration 2.4 (M)): 28.4%
β-sheet content of apo-hTf ([3]; compound concentration 2.4 (M)): 18.6%
IC50 (±SD), MCF-7 [4]: proliferative activity
IC50 (±SD), MCF-7 ([4]; listed as Cp^2ZrCl^2): Proliferative
∆G° ([5]; 296 K): -4.57 kcal/mol
∆G° ([5]; 303 K): -4.584 kcal/mol
∆G° ([5]; 310 K): -4.598 kcal/mol
∆G° ([5]; 317 K): -4.613 kcal/mol
∆H° [5]: -3.975 kcal/mol
∆S° [5]: 8.41 J/mol K
Ka at 280 nm [6]: 2220 M⁻¹
Association constants, Ka, 280 nm [6]: 2.22 10^3 M^−1
Förster critical energy transfer distance R0 [7]: 7.3 nm
binding distance r (donor-acceptor) [7]: 10.03 nm
efficiency of energy transfer E [7]: 0.129

biomolecular quenching rate constant kq ([1]; 296 K): 2.523e+12 M⁻¹ s⁻¹
Stern-Volmer quenching constant Ksv ([1]; 296 K): 25230 M⁻¹
number of binding sites n ([1]; 296 K): 1.26
quenching association constant Ka ([1]; 296 K): 325300 M⁻¹
biomolecular quenching rate constant kq ([1]; 303 K): 2.804e+12 M⁻¹ s⁻¹
Stern-Volmer quenching constant Ksv ([1]; 303 K): 28040 M⁻¹
number of binding sites n ([1]; 303 K): 1.27
quenching association constant Ka ([1]; 303 K): 408100 M⁻¹
biomolecular quenching rate constant kq ([1]; 310 K): 3.056e+12 M⁻¹ s⁻¹
Stern-Volmer quenching constant Ksv ([1]; 310 K): 30560 M⁻¹
number of binding sites n ([1]; 310 K): 1.28
quenching association constant Ka ([1]; 310 K): 485500 M⁻¹
biomolecular quenching rate constant kq ([1]; 317 K): 3.323e+12 M⁻¹ s⁻¹
Stern-Volmer quenching constant Ksv ([1]; 317 K): 33230 M⁻¹
number of binding sites n ([1]; 317 K): 1.29
quenching association constant Ka ([1]; 317 K): 562300 M⁻¹
IC50 [2]: 266 µM
other secondary structure content of apo-hTf ([3]; compound concentration 0.4 (M)): 19.5%
random coil content of apo-hTf ([3]; compound concentration 0.4 (M)): 33.8%
α-helix content of apo-hTf ([3]; compound concentration 0.4 (M)): 29%
β-sheet content of apo-hTf ([3]; compound concentration 0.4 (M)): 17.7%
other secondary structure content of apo-hTf ([3]; compound concentration 0.8 (M)): 19.4%
random coil content of apo-hTf ([3]; compound concentration 0.8 (M)): 34%
α-helix content of apo-hTf ([3]; compound concentration 0.8 (M)): 28.7%
β-sheet content of apo-hTf ([3]; compound concentration 0.8 (M)): 17.9%
other secondary structure content of apo-hTf ([3]; compound concentration 1.2 (M)): 19.7%
random coil content of apo-hTf ([3]; compound concentration 1.2 (M)): 34.2%
α-helix content of apo-hTf ([3]; compound concentration 1.2 (M)): 27.6%
β-sheet content of apo-hTf ([3]; compound concentration 1.2 (M)): 18.5%
other secondary structure content of apo-hTf ([3]; compound concentration 1.6 (M)): 19.8%
random coil content of apo-hTf ([3]; compound concentration 1.6 (M)): 34.4%
α-helix content of apo-hTf ([3]; compound concentration 1.6 (M)): 26.9%
β-sheet content of apo-hTf ([3]; compound concentration 1.6 (M)): 18.9%
other secondary structure content of apo-hTf ([3]; compound concentration 2 (M)): 20.2%
random coil content of apo-hTf ([3]; compound concentration 2 (M)): 34.6%
α-helix content of apo-hTf ([3]; compound concentration 2 (M)): 26.2%
β-sheet content of apo-hTf ([3]; compound concentration 2 (M)): 19%
other secondary structure content of apo-hTf ([3]; compound concentration 2.4 (M)): 20.4%
random coil content of apo-hTf ([3]; compound concentration 2.4 (M)): 34.8%
α-helix content of apo-hTf ([3]; compound concentration 2.4 (M)): 25.4%
β-sheet content of apo-hTf ([3]; compound concentration 2.4 (M)): 19.4%
IC50 ([4]; read-out: IC50 (±SD), MCF-7, MCF-7, 72 h of exposure): 1300 µM
∆G° ([5]; 296 K): -5.963 kcal/mol
∆G° ([5]; 303 K): -6.164 kcal/mol
∆G° ([5]; 310 K): -6.362 kcal/mol
∆G° ([5]; 317 K): -6.561 kcal/mol
∆H° [5]: 2.431 kcal/mol
∆S° [5]: 118.65 J/mol K
Ka at 280 nm [6]: 3000 M⁻¹
Association constants, Ka, 280 nm [6]: 3 10^3 M^−1
Förster critical energy transfer distance R0 [7]: 2.56 nm
binding distance r (donor-acceptor) [7]: 3.04 nm
efficiency of energy transfer E [7]: 0.26
SMILES: C1CCCC1.C1CCCC1.[Cl][Nb][Cl] [Cp2NbCl2]
